Usually logP stands for the decadic logarithm of the partition coefficient of the neutral form, usually between octanol and water. Broadly, the IC50 is the concentration that gives 50% inhibition. One may read the inhibition as the percentage by which the read-out fell short of the control. A lower inhibition goes with a response near the control.

Experimental findings from ChEMBL document CHEMBL1128335, “Design and synthesis of piperidine-3-carboxamides as human platelet aggregation inhibitors” (J Med Chem, 1995) are described below.

Data set [1] in a line: Partition coefficient (logP). Type of data set: physicochemical. The settings on record: octanol/water.
The species named for data set [2] is Homo sapiens. Put plainly: Inhibitory activity against human platelet aggregation. Type of data set: functional. The method, boiled down:
(§1)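 Human citrated PRP (blood:3.2% citrate 8:1; 120g, 15 min, 23 °C), count adjusted to 250 000–300 000/mm^3 with autologous PPP, gassed with 5% CO2/95% air, held at 37 °C. Test compound incubated 4 min. Aggregation triggered with each donor's minimal ADP concentration giving full biphasic response. Light transmission recorded 5.5 min. IC50 from regression of % inhibition on log molar concentration; mean ± SE, 4–6 determinations.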

Data set [3] is filed under the species Homo sapiens. Put plainly: Inhibitory activity against human platelet aggregation; Inactive. Type of data set: functional. In short, it runs like this:
as §1

The species entered for data set [4] is Homo sapiens. Put plainly: Inhibitory activity against human platelet aggregation at 200 uM. It counts as functional.

Molecules are shown by their SMILES. Where only a bound is given, the exact number is not on record here.

For the compound `CCOC(=O)C1CCCN(Cc2ccc(CN3CCCC(C(=O)OCC)C3)cc2)C1` (stereo not drawn), in data set [1] (read-out: logP), the logP came out at 4.21. For the same compound, the IC50 in the data set filed under Homo sapiens [2] (Homo sapiens, read-out: IC50) is 757 µM.
The matching figures for `CCCCN(CC)C(=O)C1CCCN(Cc2ccc(CN3CCCC(C(=O)N(CC)CCCC)C3)cc2)C1` (stereo not drawn): 5.55 and 18.4 µM.
The like results for `CCN(CC)C(=O)C1CCCN(Cc2ccc(-c3ccc(CN4CCCC(C(=O)N(CC)CC)C4)cc3)cc2)C1` (stereo not drawn) were, in that order, 5.43 and 478 µM.
The like results for `CCN(Cc1ccccc1)C(=O)C1CCCN(Cc2ccc(CN3CCCC(C(=O)N(CC)Cc4ccccc4)C3)cc2)C1` (stereo not drawn) were, in that order, 5.76 and 37.7 µM.
Regarding `CC(O)C1CCCN(Cc2ccc(CN3CCCC(C(C)O)C3)cc2)C1` (stereo not drawn), the logP in data set [1] (read-out: logP) was determined as 2.3. Besides, in the data set listed under Homo sapiens [2] (Homo sapiens, read-out: IC50), the IC50 was 589 µM.
The matching figures for `CC(C)N(C)C(=O)C1CCCN(Cc2ccc(CN3CCCC(C(=O)N(C)C(C)C)C3)cc2)C1` (stereo not drawn): 3.48 and 144 µM.
The matching figures for `O=C(C1CCCN(Cc2ccc(CN3CCCC(C(=O)N4CCC(Cc5ccccc5)CC4)C3)cc2)C1)N1CCC(Cc2ccccc2)CC1` (stereo not drawn): 8.14 and 277 µM.
Regarding `CCCCCCN(C)C(=O)C1CCCN(Cc2ccc(CN3CCCC(C(=O)N(C)CCCCCC)C3)cc2)C1` (stereo not drawn), the logP in data set [1] (read-out: logP) came to 6.59. In addition, the IC50 in the data set filed under Homo sapiens [2] (Homo sapiens, read-out: IC50) amounted to 48.8 µM.
`O=C(O)C1CCCN(Cc2ccc(CN3CCCC(C(=O)O)C3)cc2)C1` (stereo not drawn): the logP in data set [1] (read-out: logP) amounted to 2.45. Also, the IC50 in the data set listed under Homo sapiens [2] (Homo sapiens, read-out: IC50) was over 500 µM.
In the case of `CCCCCCCCCCN1CCCC(C(=S)N(CC)CC)C1` (stereo not drawn), in data set [1] (read-out: logP), the logP was 6.53. For the same compound, in the data set filed under Homo sapiens [2] (Homo sapiens, read-out: IC50), the IC50 amounted to 358 µM.
Take `Br.Br.CCN(CC)C(=O)C1CC(C(=O)N(CC)CC)CN(Cc2ccc(CN3CC(C(=O)N(CC)CC)CC(C(=O)N(CC)CC)C3)cc2)C1` (stereo not drawn): the IC50 result in the data set listed under Homo sapiens [3] is “Not Active”. Moreover, the logP in data set [1] (read-out: logP) is 3.39.
In the case of `CCN(CC)C(=O)C1CCCN(Cc2cccc(Cl)c2)C1` (stereo not drawn), the logP in data set [1] (read-out: logP) was found to be 3.49. Also, the IC50 in the data set filed under Homo sapiens [2] (Homo sapiens, read-out: IC50) worked out at 1650 µM.
For `CCCCCCCCCCN1CCCC(C(=O)N2CC(C)N(C(=O)C3CCCN(CCCCCCCCCC)C3)CC2C)C1` (stereo not drawn), in data set [1], the logP is recorded as 10.096. In addition, the IC50 in the data set listed under Homo sapiens [2] (Homo sapiens, read-out: IC50) turned out to be 23.8 µM.
On to `CC1CCCN(Cc2ccc(CN3CCCC(C)C3)cc2)C1` (stereo not drawn), for which the logP in data set [1] (read-out: logP) was found to be 4.6. The half-maximal inhibitory concentration (IC50) in the data set filed under Homo sapiens [2] (Homo sapiens, read-out: IC50) is over 500 µM.
As for `CCCCCCCCCCN1CCCC(C(=O)N2CCN(C(=O)C3CCCN(CCCCCCCCCC)C3)C(C)C2)C1` (stereo not drawn), the logP in data set [1] turned out to be 9.58. In addition, the IC50 in the data set filed under Homo sapiens [2] (Homo sapiens, read-out: IC50) came out at 20.9 µM.
For `CCCCCCCCCCN1CCCC(NC(=O)C2CCCN(CCCCCCCCCC)C2)C1` (stereo not drawn), in the data set listed under Homo sapiens [3], the IC50 entry is on record as “Not Active”. In data set [1], this compound returned a logP of 9.96.
The compound `CCCCCCCCCCN1CCCC(C(=O)N2CCN(C(=O)C3CCCN(CCCCCCCCCC)C3)CC2)C1` (stereo not drawn) came in with a logP in data set [1] of 9.06. Further, the IC50 in the data set listed under Homo sapiens [2] (Homo sapiens, read-out: IC50) came out at 16 µM.
For the compound `CCN(CC)C(=O)C1CCCN(Cc2ccc(Cl)cc2)C1` (stereo not drawn), the logP in data set [1] (read-out: logP) came to 3.49. Further, in the data set filed under Homo sapiens [2] (Homo sapiens, read-out: IC50), the IC50 was 217 µM.
The matching figures for `CCCN(C)C(=O)C1CCCN(Cc2ccc(CN3CCCC(C(=O)N(C)CCC)C3)cc2)C1` (stereo not drawn): 3.48 and 34.6 µM.
The like results for `CCN(CC)C(=O)C1CCCN(CCCCCCCCCCCCN2CCCC(C(=O)N(CC)CC)C2)C1` (stereo not drawn) were, in that order, 6.96 and 85.3 µM.
The matching figures for `O=C(C1CCCN(Cc2ccc(CN3CCCC(C(=O)N4CCOCC4)C3)cc2)C1)N1CCOCC1` (stereo not drawn): 0.74 and 1650 µM.
For the compound `CCN(CC)C(=O)C1CCCN(CCCCCCCCN2CCCC(C(=O)N(CC)CC)C2)C1` (stereo not drawn), in data set [1] (read-out: logP), the lipophilicity (logP) was found to be 4.89. The IC50 in the data set filed under Homo sapiens [2] (Homo sapiens, read-out: IC50) was determined as 214 µM.
The like results for `O=C(NCc1ccccc1)C1CCCN(Cc2ccc(CN3CCCC(C(=O)NCc4ccccc4)C3)cc2)C1` (stereo not drawn) were, in that order, 4.18 and 53.6 µM.
In turn, `CCCCCCCCCCN1CCCC(C(=O)N2CCC(C3CCN(C(=O)C4CCCN(CCCCCCCCCC)C4)CC3)CC2)C1` (stereo not drawn) showed a logP in data set [1] of 11.322. In the data set filed under Homo sapiens [2] (Homo sapiens, read-out: IC50), the IC50 was determined as 25.9 µM.
In the case of `CC(C)N(C(=O)C1CCCN(Cc2ccc(CN3CCCC(C(=O)N(C(C)C)C(C)C)C3)cc2)C1)C(C)C` (stereo not drawn), the logP in data set [1] (read-out: logP) was found to be 5.55. In addition, in the data set listed under Homo sapiens [2] (Homo sapiens, read-out: IC50), the IC50 was 58.8 µM.
The like results for `CCCN(CCC)C(=O)C1CCCN(Cc2ccc(CN3CCCC(C(=O)N(CCC)CCC)C3)cc2)C1` (stereo not drawn) were, in that order, 5.55 and 39.3 µM.
Turning to `CCN(CC)C(=O)C1CCCN(Cc2ccccc2Cl)C1` (stereo not drawn), in data set [1] (read-out: logP), the logP was 3.49. For the same compound, the IC50 in the data set filed under Homo sapiens [2] (Homo sapiens, read-out: IC50) stood at 2810 µM.
The matching figures for `CCN(CC)C(=S)C1CCCN(Cc2ccc(CN3CCCC(C(=S)N(CC)CC)C3)cc2)C1` (stereo not drawn): 5.01 and 51.6 µM.
In turn, `CCCCCCCCCCN1CCCC(C(=O)N2CC(C)N(C(=O)C3CCCN(CCCCCCCCCC)C3)C(C)C2)C1` (stereo not drawn) had a logP in data set [1] of 10.096. The IC50 in the data set filed under Homo sapiens [2] (Homo sapiens, read-out: IC50) is 22.9 µM.
For `Br.CCN(CC)C(=O)C1CCCN(Cc2ccc(C(C)(C)C)cc2)C1` (stereo not drawn), the logP in data set [1] (read-out: logP) turned out to be 4.83. Besides, the IC50 entry in the data set listed under Homo sapiens [2] is “Not Active”. In the data set filed under Homo sapiens [4], at 200 µM the inhibition was 2%.
For `CCN(CC)C(=O)C1CCCN(CN2CC2)C1` (stereo not drawn), in data set [1] (read-out: logP), the logP worked out at 2.43. Further, the IC50 in the data set listed under Homo sapiens [2] (Homo sapiens, read-out: IC50) stood at 3250 µM.
The like results for `CCCCCCCCCCN1CCCC(C(=O)N(CC)CC)C1` (stereo not drawn) were, in that order, 5.76 and 242 µM.
The matching figures for `COc1cc(CNC(=O)C2CCCN(Cc3ccc(CN4CCCC(C(=O)NCc5cc(OC)c(OC)c(OC)c5)C4)cc3)C2)cc(OC)c1OC` (stereo not drawn): 4.06 and 134 µM.
The like results for `CCN(CC)C(=O)C1CCCN(CC2CCC(CN3CCCC(C(=O)N(CC)CC)C3)CC2)C1` (stereo not drawn) were, in that order, 4.57 and over 1000 µM.
Take `O=C(C1CCCN(Cc2ccc(CN3CCCC(C(=O)N4CCCCC4)C3)cc2)C1)N1CCCCC1` (stereo not drawn): in data set [1] (read-out: logP), the logP came to 3.79. In the data set filed under Homo sapiens [2] (Homo sapiens, read-out: IC50), the IC50 came to 28.9 µM.
The matching figures for `CCN(CC)C(=O)C1CCCN(Cc2ccccc2-c2ccccc2CN2CCCC(C(=O)N(CC)CC)C2)C1` (stereo not drawn): 5.43 and 354 µM.
For `CCN(CC)C(=O)C1CCCN(Cc2ccccc2)C1` (stereo not drawn), the logP in data set [1] (read-out: logP) amounted to 2.75. Moreover, the IC50 in the data set filed under Homo sapiens [2] (Homo sapiens, read-out: IC50) was 7400 µM.
For the compound `CCCCCN1CCCC(C(=O)N2CCCN(C(=O)C3CCCN(CCCCC)C3)CC2)C1` (stereo not drawn), the logP in data set [1] (read-out: logP) came to 4.63. Also, the IC50 in the data set filed under Homo sapiens [2] (Homo sapiens, read-out: IC50) is 84.6 µM.
The matching figures for `CCN(CC)C(=O)C1CCCN(CCCCCCCCCCN2CCCC(C(=O)N(CC)CC)C2)C1` (stereo not drawn): 5.92 and 207 µM.
The like results for `O=C(C1CCCN(Cc2ccc(CN3CCCC(C(=O)N4CCCC4)C3)cc2)C1)N1CCCC1` (stereo not drawn) were, in that order, 2.75 and 32.7 µM.
With `c1cc(CN2CCCCC2)ccc1CN1CCCCC1`, the logP in data set [1] (read-out: logP) amounted to 3.57. Further, the IC50 in the data set listed under Homo sapiens [2] (Homo sapiens, read-out: IC50) stood at 8460 µM.
For `CC(=O)NCC1CCCN(Cc2ccc(CN3CCCC(CNC(C)=O)C3)cc2)C1` (stereo not drawn), the logP in data set [1] (read-out: logP) came out at 0.74.
Turning to `O=C(C1CCCN(Cc2ccc(CN3CCCC(C(=O)N4CCSCC4)C3)cc2)C1)N1CCSCC1` (stereo not drawn), in data set [1] (read-out: logP), the logP worked out at 2.89. Further, the IC50 in the data set filed under Homo sapiens [2] (Homo sapiens, read-out: IC50) is 311 µM.
`O=C(C1CCCN(Cc2ccc(CN3CCCC(C(=O)N(Cc4ccccc4)Cc4ccccc4)C3)cc2)C1)N(Cc1ccccc1)Cc1ccccc1` (stereo not drawn): the logP in data set [1] (read-out: logP) came to 8.03. For the same compound, the IC50 in the data set filed under Homo sapiens [2] (Homo sapiens, read-out: IC50) is 303 µM.
